Experimental data taken from ChEMBL document CHEMBL1137526, “The design and synthesis of N-1-alkylated-5-aminoarylalkylsubstituted-6-methyluracils as potential non-nucleoside HIV-1 RT inhibitors” (Bioorg Med Chem, 2007).
Calls of active or inactive are those of the source. The calls are words filed in the database; no cut-off is given here.

What was measured:
[1] = molecular target: Human immunodeficiency virus type 1 reverse transcriptase (Human immunodeficiency virus 1, UniProt Q72547); assay: Inhibition of HIV1 reverse transcriptase by ELISA
Method in brief: (§1)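 Recombinant HIV-1 RT, non-radioactive ELISA. Oligo(dT) attached through its 5'-phosphate to the plate acts as primer on a poly(A) template (10 µg/ml). Read-out by streptavidin-alkaline phosphatase with PNPP.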

[2] = molecular target: Human immunodeficiency virus type 1 reverse transcriptase (Human immunodeficiency virus 1) (UniProt Q72547); assay: Inhibition of HIV1 reverse transcriptase upto 100 uM by ELISA; method in brief: as §1

| SMILES | IC50 [1] [µM] | Activity [2] |
| --- | --- | --- |
| CCOCn1c(C)c(CNc2cc(C)ccc2C)c(=O)[nH]c1=O | 26.2 |  |
| CCOCn1c(C)c(CNc2cc(Cl)c(Cl)cc2Cl)c(=O)[nH]c1=O | 0.82 |  |
| Cc1c(CNC2CCCCC2)c(=O)[nH]c(=O)n1COCc1ccccc1 | 5.09 |  |
| CCOCn1c(C)c(CNc2ncccn2)c(=O)[nH]c1=O |  | inactive |
| CCOCn1c(C)c(CNc2ccc([N+](=O)[O-])cc2)c(=O)[nH]c1=O |  | inactive |
| CCOCn1c(C)c(CNc2c(Cl)cc(Cl)cc2Cl)c(=O)[nH]c1=O |  | inactive |
| CCOCn1c(C)c(CNc2ccccn2)c(=O)[nH]c1=O | 54.7 |  |
| Cc1c(CNc2ccccc2[N+](=O)[O-])c(=O)[nH]c(=O)n1COCc1ccccc1 |  | inactive |

Next, values leading:

| IC50 [1] [µM] | Activity [2] | SMILES |
| --- | --- | --- |
|  | inactive | Cc1c(CNc2c(Cl)cc(Cl)cc2Cl)c(=O)[nH]c(=O)n1COCc1ccccc1 |
|  | inactive | CCOCn1c(C)c(CNc2c(C)cccc2C)c(=O)[nH]c1=O |
|  | inactive | CCOCn1c(C)c(CNc2ccc(C)cc2)c(=O)[nH]c1=O |
|  | inactive | CCOCn1c(C)c(CNc2cccc3ccccc23)c(=O)[nH]c1=O |
| 13.8 |  | Cc1ccc(NCc2c(C)n(COCc3ccccc3)c(=O)[nH]c2=O)cc1 |
| > 100 |  | CCOCn1c(C)c(CNc2ccccc2[N+](=O)[O-])c(=O)[nH]c1=O |
|  | inactive | Cc1c(CNc2cccc([N+](=O)[O-])c2)c(=O)[nH]c(=O)n1COCc1ccccc1 |
|  | inactive | CCOCn1c(C)c(CNc2cccc([N+](=O)[O-])c2)c(=O)[nH]c1=O |
| 3.49 |  | Cc1c(CN(C)c2ccccc2)c(=O)[nH]c(=O)n1COCc1ccccc1 |
|  | inactive | Cc1c(CNc2ccc([N+](=O)[O-])cc2)c(=O)[nH]c(=O)n1COCc1ccccc1 |
|  | inactive | CCOCn1c(C)c(CN(C)c2ccccc2)c(=O)[nH]c1=O |
|  | inactive | CCOCn1c(C)c(CNC2CCCCC2)c(=O)[nH]c1=O |
| > 100 |  | Cc1c(CNc2cc(Cl)c(Cl)cc2Cl)c(=O)[nH]c(=O)n1COCc1ccccc1 |
